According to ChEMBL document CHEMBL4513216, “Probing the Open Global Health Chemical Diversity Library for Multistage-Active Starting Points for Next-Generation Antimalarials” (ACS Infect Dis, 2020):

Assay: Toxicity liver stage against HepG2, at 10uM
Format: cell-based
Set-up: test concentration 10 uM, cell line HepG2-A16-CD81EGFP
Conditions: human, HepG2-A16-CD81EGFP cells; read-out: INHIBITION
Outline: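 Uninfected HepG2-A16-CD81EGFP cells, 3 × 10^3 per well, 1536-well, plated on prespotted compound at 10 μM final, parasite-free screening media added to match infected plates; puromycin 10 μM positive, DMSO 0.5% negative; run in parallel with 48 h PbLuc assay at 37 °C, 5% CO2; viability by CellTiter-Glo luminescence, normalized to controls.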

SMILES	cytotoxicity at 10 µM [%]
O=C(Nc1ccc2c(c1)C(=O)NC2=O)c1ccc(Cl)s1	-3.96
c1cc(-c2nnc([C@H]3CCNC3)o2)ccn1	4.82
O=C(N[C@H]1CCCC[C@@H]1O)c1ccc2nc(-c3ccccc3)[nH]c2c1	0.822
O=c1n(Cc2ccc(C(F)(F)F)cc2)nc2ncccn12	-4.06
Cc1nnc(NC(=O)c2c3c(nn2C2CCS(=O)(=O)C2)CCC3)s1 (stereo not drawn)	-14.2
CN(C)c1ncc(NC(=O)c2ccccc2C(F)(F)F)cn1	-9.66
COCC(C)(O)CNC(=O)c1cc(-c2ccc(F)cc2)nn1C (stereo not drawn)	-5.1
CCS(=O)(=O)N1CCC2(CCCC(=O)N2C)CC1	0.817
Cc1ccc(C(=O)N2C[C@H]3CNC[C@H]3C2)cn1	-1.16
CC(C)CN1CCNC(=O)C12CCN(S(=O)(=O)c1ccc(F)cc1)CC2	-3.16
CCn1cc2c(n1)C(COCC1CC1)CN(C(=O)c1ccco1)C2 (stereo not drawn)	17.6
CC(C)N1CCC2(CC1)CN(C)C(=O)C[C@H]2C(F)(F)F	-160
Cn1cc(CN2CCO[C@H]3CN(Cc4ccsc4)C[C@H]32)cn1	-147
Cc1nnn2c1COCC(CNC(=O)c1ccnnc1)C2 (stereo not drawn)	-1.35
O=C(C1CCOC1)N1CCc2ncnc(-c3cccnc3)c2CC1 (stereo not drawn)	-3.13
CN1C(=O)C(c2cccnc2)CC12CCN(C(=O)c1ccc[nH]1)CC2 (stereo not drawn)	-0.19
Cc1nc(CN2CCO[C@H]3CN(C(=O)c4cscn4)C[C@H]32)cs1	-128
O=C(NCC1CCN(C(=O)c2ccoc2)CC1)c1ccccc1Br	-12.3
CC1CCN(C(=O)c2cnn3c(-c4ccco4)ccnc23)CC1	8.77
Cc1cccc(NC(=O)c2ccc(OCc3nnnn3C)cc2)n1	-34.1
CNC(=O)CNC(=O)c1ccc(-c2scnc2C)nc1	-4.26
CN1CCCC1c1cncc(C(=O)NCC2CC2)n1 (stereo not drawn)	-8.41
O=C(c1ncccn1)N1C[C@@H]2CC[C@H](Oc3cccc(F)c3)[C@@H]2C1	-27.5

SMILES	cytotoxicity at 10 µM [%]
CCS(=O)(=O)NCCNc1c(C#N)cnc2c(C)cc(F)cc12	-0.453
CCN1CCOC(CNCc2cnc(N(CC)CC)s2)C1 (stereo not drawn)	0.598
COCc1ccccc1NC(=O)c1ccoc1	-2.17
Cn1cc(NC(=O)N2CCCC2c2ccccn2)ccc1=O (stereo not drawn)	-3.83
COC(=O)c1occc1Cn1cc(Br)cn1	-5.63
N#Cc1ccc(SCCC(=O)Nc2ccc(CC(N)=O)cc2)cc1	-5.25
CN(CC(=O)N1CCCC1)C(=O)c1cccn1CCc1ccccc1	6.99
CN1CCOC(CNC(=O)CCc2cc(F)ccc2F)C1 (stereo not drawn)	2.32
CCN(CC)c1nc2sc(C(=O)N3CCNC(=O)C3)cc2s1	-4.29
Clc1ccc2cccnc2c1CNC1CCc2ncnn2C1 (stereo not drawn)	-6.53
Cn1nc2c(cc1=O)CN(c1nc3ccccc3s1)CC2	2.89
CN1CCOC(CNCCCOc2ccc(C#N)cc2)C1 (stereo not drawn)	6.91
Cc1nc(-c2nnc[nH]2)sc1C(=O)N1CCCC1c1cccs1 (stereo not drawn)	11.1
Cc1noc(CCNC(=O)NCc2ccc(N3CCCCC3)cc2)n1	9.47
CN1CCN(C(=O)c2cc(C#N)cs2)c2ccccc2C1	10.2
CCSCCC(C)N(C)C(=O)c1cc(C)on1 (stereo not drawn)	-7.32
CC(O)CC(C)(C)CNC(=O)Nc1cnn(-c2ccccc2F)c1 (stereo not drawn)	-3.27
N#CCCN(Cc1cccnc1)C(=O)c1ccc(OCC2CC2)cc1	-8.17
CN(CCCNC(=O)CN1CCS(=O)(=O)CC1)c1ccccc1	-4.65
CC(C)(C)OC(=O)NCC1CCN(C(=O)c2ccccc2O)C1 (stereo not drawn)	-3.73
Cc1nn(C)c(N2CCOCC2)c1CNCC1CCN(C2CC2)C1 (stereo not drawn)	-3.32
CNC(=O)c1cccc(NC(=O)NCc2ccc(SC)cc2)c1C	-4.44
CCOc1ccc(NC(=O)NC2CCc3nc(C)nn3C2)cc1Cl (stereo not drawn)	-3.81

SMILES	cytotoxicity at 10 µM [%]
Cc1nonc1NC(=O)C1SCCc2ccccc21 (stereo not drawn)	-3
O=C(Nc1nc(-c2ccccc2)ns1)N1CCC(CO)CC1	9.11
Cc1nn(C)c(N(C)C)c1CNCc1ccc(Cn2cccn2)cc1	3.73
O=C(NC1CCS(=O)(=O)C1)c1sccc1OC(F)F (stereo not drawn)	-0.699
COc1ccc(-c2nc(CN3CCCS3(=O)=O)co2)cc1	-6.24
COc1c(CNCc2cccnc2N2CCCCC2)c(C)nn1C	-151
CCOCCNC(=O)c1cccc(Cn2nc(C)cc2C)c1	-7.69
Cc1cc(C(=O)N2CCCC2c2nnc3n2CCCCC3)on1 (stereo not drawn)	1.68
Cc1ncc2c(n1)CN(CC(O)COc1ccc(C#N)cc1)CC2 (stereo not drawn)	7.45
COc1ccnc(NC(=O)c2cscn2)c1	9.72
CSc1ccc(NC(=O)NCC(O)C(C)C)cc1F (stereo not drawn)	6.93
COCCN(C)C(=O)Nc1ccn(-c2cccc(C(F)(F)F)c2)n1	-2.16
Cc1ccc(C(C)(O)CNC(=O)c2sccc2Br)o1 (stereo not drawn)	4.77
CN(C(=O)CNc1ccc(C#N)cc1)C1CCCCC1	0.0479
CCn1c(CN(C)C(=O)c2ccc(O)nc2)nc2ccccc21	10.2
O=C(NCC1CCCO1)c1csc(Cc2ccccc2)n1 (stereo not drawn)	-110
O=C(CCCc1ccccn1)N1CCSC2(CCCCC2)C1	-3.71
Cc1cccc2c1C(=O)NC(c1cnc(C3CCC3)s1)N2 (stereo not drawn)	-3.33
CN(c1ccc(CNc2ccc(Cl)cn2)cc1)S(C)(=O)=O	5.03
COc1cc(-n2cccc2)c(Cl)cc1C(N)=O	-10.4
N#CC1C(=O)Nc2c(cnn2C2CCCC2)C12CCCCC2 (stereo not drawn)	8.46
CCc1nc2n(n1)CCCC2NC(=O)Nc1cccc(F)c1F (stereo not drawn)	2.39
O=S1(=O)CCCN1Cc1coc(-c2cccs2)n1	17.5

SMILES	cytotoxicity at 10 µM [%]
CSCc1nc(CCNC(=O)C2CCCN(C(C)=O)C2)cs1 (stereo not drawn)	-4.84
CCOc1ccc(CN2CCCC(c3nn(C)c(=O)n3CC)C2)cn1 (stereo not drawn)	-2.85
Cc1c(C(=O)N2CCCC(O)(CN(C)C)CC2)c2cc(O)ccc2n1C (stereo not drawn)	-119
CN(C(=O)c1cnc(N2CCOCC2)nc1)C1Cc2ccccc2C1	-3.97
COC(=O)c1cccc(-c2c[nH]c(C)n2)c1	-0.734
CSc1ncccc1C(=O)N1CCC2(CC1)c1nc[nH]c1CCN2C	52.6
CC(COc1ccccc1)NCc1nncn1C1CCCCC1 (stereo not drawn)	-4.23
CO[C@@H](C(=O)NC1CCOCC1)c1ccccc1	-2.43
CC(C)Nc1ccc(-c2ccnc3c2ccn3C)nn1	-7.94
CCn1c(CN2CCCC2)nnc1C1CCN(Cc2ccccn2)CC1	3.11
O=C(NC1CC1)c1cccc(S(=O)(=O)NCCc2nc(C3CC3)no2)c1	-0.714
Cc1cccc(C2CCCN(C(=O)CN3C(=O)CCNC3=O)C2)c1 (stereo not drawn)	-2.56
Cc1ccc2[nH]c(CN(C)c3cc(CCN)nc(C)n3)nc2c1	0
O=S(=O)(N1CCOCC1)N1CCCCC1CCn1cccn1 (stereo not drawn)	-0.302
Cc1noc(C)c1CN1C[C@@H](C(=O)O)[C@H](c2ccccc2)C1	-9.04
CCSc1ncc(-c2nccn2CCN(C)C)cn1	2.41
CCc1nc(C)cc(NC(C)C(=O)Nc2cc(F)ccc2C)n1 (stereo not drawn)	-4.44
O=c1[nH]ccn1CCCN1CC=C(c2cnn(-c3ccccc3)c2)CC1	7.95
Cc1ccc(S(=O)(=O)N2CCN(C)C3(CCC(=O)N(C)CC3)C2)s1 (stereo not drawn)	8.63
COc1ccccc1-c1ncc(CN2C[C@H](O)[C@@H](N3CCCC3)C2)s1	-6.34
Cc1cccnc1CN(C)c1ncnc2[nH]ccc12	4.77
Cc1cnc(C(=O)N2CCc3c(nc(-c4ccncc4)[nH]c3=O)C2)cn1	8.62
CCc1ncc(CN2CCCN(CC3CC3)C(C(C)C)C2)cn1 (stereo not drawn)	-6.03

SMILES	cytotoxicity at 10 µM [%]
C=C(C)COc1ccccc1NC(=O)N1CCCCC1CO (stereo not drawn)	-8.06
CCn1cc(S(=O)(=O)N2CCC3(CCCN(CC4CCC4)C3=O)C2)cn1 (stereo not drawn)	2.45
COc1ccc(-c2cn(CCSc3ncn[nH]3)nn2)cn1	3.36
CC(C)CS(=O)(=O)CC(=O)NC1CCCCNC1=O (stereo not drawn)	-3.03
CC(C(=O)NCCOc1ccc2c(c1)CCC2)n1cncn1 (stereo not drawn)	-1.58
COc1ccc(Cl)cc1CS(=O)(=O)CC(=O)N(C)Cc1ccccc1F	2.53
O=C(Cc1ccc2c(c1)CCO2)N1CCCC(n2cccn2)C1 (stereo not drawn)	5.67
COc1ccc(C(=O)N(C)Cc2cc(C)on2)c(OC)c1	-11.3
CCOC(=O)N1CCN(c2nc(N)c3ccccc3n2)CC1	-5.52
Cn1c2c(ccc1=O)CC(Nc1ncc(F)cn1)CC2 (stereo not drawn)	-143
CN(C)C[C@@H]1OC[C@H]2CN(Cc3ccoc3)CC[C@H]21	-131
Fc1cnc(N2CC3(CCN(CC4CC4)C3)C2)nc1	-2.73
Cc1cccc(N2CCC3(CCCC(=O)N3)CC2)n1	-3.8
Cn1cc(CN2CCc3c(nnn3C)C2COCc2ccccc2)cn1 (stereo not drawn)	-126
CN(C)C(=O)CN1C[C@H]2CCN(c3ncccn3)CC[C@H]2S1(=O)=O	0.466
O=C(NCC1CC1)[C@@H]1C[C@@H]2OCCN[C@@H]2C1	-131
CNC(=O)c1ccc2c(c1)C1(CCN(C(C)C)CC1)C(=O)N2	12.6
Cc1cccc(CN2CCc3nnc(CN4CCCCC4)n3CC2)n1	-1.45
COCCN1C(=O)[C@@H]2CC[C@H]1CN(C(=O)Cc1ccc(O)c(Cl)c1)C2	-4.26
Cc1noc(C)c1CN1C(=O)[C@@H]2CC[C@H]1CN(Cc1ncc[nH]1)C2	5.85
CNC(=O)c1cnc(C=Cc2ccc(O)c(OC)c2)s1	0.23
